Test results from ChEMBL document CHEMBL4765343, “Design and synthesis of novel SCM-198 analogs as cardioprotective agents: Structure-activity relationship studies and biological evaluations” (Eur J Med Chem, 2020).

Assays:
H9c2 [1] = assay: Antioxidant activity in rat H9c2 cells assessed as protection against H2O2-induced hypoxic injury by measuring cell viability at 10 uM preincubated for 4 hrs followed by H2O2 stimulation for 1 hr by MTT assay relative to control; format: functional
In short: (§1)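 H9c2 cells at 1 × 10^5 cells/mL, 100 μL per well in triplicate, left 18 h. Compound diluted in DMSO; DMSO alone as negative control. 4 h pretreatment, then 400 nM H2O2 for 1 h. Medium removed and MTT added for 2-4 h, formazan dissolved in DMSO, absorbance at 570 nm. Medium-only wells gave the blank.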

H9c2 [2] = assay: Antioxidant activity in rat H9c2 cells assessed as protection against H2O2-induced hypoxic injury by measuring cell viability at 1 uM preincubated for 4 hrs followed by H2O2 stimulation for 1 hr by MTT assay relative to control; format: functional; in short: as §1

Structure (SMILES) | Activity (H9c2 [1]) [%] | Activity (H9c2 [2]) [%]
COc1cc(/C=C/C(=O)OCCCCNC(=N)N)cc(OC)c1OC | 61.4 | 55.4
COc1cc(C(=O)OCCCCNC(=N)N)cc(OC)c1OC(C)=O | 55.2 | 52.3
COc1ccc(C(=O)OCCCCNC(=N)N)c(OC)c1OC | 57.8 | 49.2
COc1cc(C(=O)OCCCNC(=N)N)cc(OC)c1O | 55.2 | 50.1
COc1cc(C(=O)OCCCCCCNC(=N)N)cc(OC)c1O | 58.9 | 53.4
COc1cc(C(=O)OCCN2CCOCC2)cc(OC)c1O | 50.5 | 52.3
CC(=O)Oc1cccc(C(=O)OCCCCNC(=N)N)c1 | 62.8 | 59.7
COc1cc(OC)c(C(=O)OCCCCNC(=N)N)c(OC)c1 | 53.4 | 55.2
N=C(N)NCCCCOC(=O)C1CCCCC1 | 58.8 | 52.4
COc1cc(C(=O)OCCCCCNC(=N)N)cc(OC)c1O | 50.1 | 58.9
N=C(N)NCCCCOC(=O)c1ccc(C(F)(F)F)cc1 | 51.7 | 54.2
COc1cc(C(=O)OCCCCNC(=N)N)cc(OC)c1OC | 53.3 | 54.1
N=C(N)NCCCCOC(=O)c1ccc([N+](=O)[O-])cc1 | 59.6 | 67.7
COc1cc(C(=O)OCC2CCN(C(=N)N)CC2)cc(OC)c1O | 61 | 56.2
COc1cc(C(=O)OC(C)CNC(=N)N)cc(OC)c1O (stereo unspecified) | 54.2 | 52.2
N=C(N)NCCCCOC(=O)c1ccncc1 | 53.2 | 54
N=C(N)NCCCCOC(=O)c1ccc2[nH]ccc2c1 | 58.9 | 51.8
COc1cc(C(=O)OCCCCN)cc(OC)c1O | 56.2 | 56.3
